Reference: ChEMBL document CHEMBL1126204, “Nucleic acid related compounds. 74. Synthesis and biological activity of 2'(and 3')-deoxy-2'(and 3')-methylenenucleoside analogues that function as mechanism-based inhibitors of S-adenosyl-L-homocysteine hydrolase and/or ribonucleotide reductase” (J Med Chem, 1992)

Assays:
MT4 = experiment: In vitro inhibition of MT-4 (Human T-lymphocyte) cell proliferation.; format: functional, cell-based
Summary of the method: (§1)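 Human Molt/4F, MT-4, and Raji cells (wild-type, TK⁻ or dCK⁻) in RPMI-1640 with 10% inactivated FCS, 2 mM L-glutamine and 0.075% NaHCO₃, seeded at 7.5 × 10⁵ cells/mL with compound (0.001–500 µM). Incubated 3 days at 37 °C in humidified CO₂; viable cells counted by Coulter counter. IC₅₀ = 50% reduction in viable cells; means of 2–4 independent experiments.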

L1210 [1] = experiment: In vitro inhibition of L1210 (murine leukemia) cell proliferation.; format: functional, cell-based; conditions: Mus musculus
Summary of the method: (§2)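 Murine FM3A or L1210 cells in Eagle's MEM with 10% inactivated FCS, 2 mM L-glutamine and 0.075% NaHCO₃, seeded at 5 × 10⁵ cells/mL with compound (0.001–500 µM). After 2 days at 37 °C in humidified CO₂, viable cells were counted with a Coulter counter. IC₅₀ = 50% fewer viable cells; mean of 2–4 experiments.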

[2] = In vitro inhibition of FM3A (murine carcinoma) cell proliferation.; format: functional; conditions: Mus musculus; summary of the method: as §2
[3] = In vitro inhibition of Molt/4f (Human T-lymphoblast) cell proliferation.; format: functional; summary of the method: as §1
L1210 [4] = experiment: Antitumor activity in mice bearing L1210 murine leukemia cell line at a dose of 25 mg/kg/day.; format: functional, Mus musculus
Summary of the method: (§3)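 DBA/2 mice (20 g) inoculated ip with 10⁶ L1210 leukemia cells; test agent given ip once daily for 5 successive days beginning 1 day after inoculation, dissolved in Eagle's MEM containing 2.5% Tween (250 μL injection). Untreated tumor-bearing controls; read-out mean survival time in days, 7–15 mice per group.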

L1210 [5] = experiment: Antitumor activity in mice bearing L1210 murine leukemia cell line at a dose of 12.5 mg/kg/day.; format: functional, Mus musculus; summary of the method: as §3
[6] = Concentration required to inhibit the proliferation of human T-lymphocyte CEM/AK-/dCK-(Ado and dCyd kinase deficient) cells by 50%
L1210 [7] = experiment: Concentration required to inhibit the proliferation of L1210 murine leukemia cell line by 50% in presence exogenous necleosides dCyd+Ado (100 uM).; format: functional, cell-based; conditions: Mus musculus, in the assay text read “1000 uM” for “100 uM”
Summary of the method: (§4)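 L1210 murine leukemia cells in Eagle's MEM with 10% inactivated fetal calf serum, 2 mM L-glutamine and 0.075% NaHCO₃. 5 × 10⁵ cells/mL were exposed to test compound (0.001–500 µM) together with the stated exogenous nucleoside at subtoxic level. Incubated 2 days at 37 °C in humidified CO₂. Viable cells were counted by Coulter counter. IC₅₀ = 50% reduction in viable cell number; mean of 2–4 independent experiments.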

L1210 [8] = experiment: Antitumor activity in mice bearing L1210 murine leukemia cell line at a dose of 50 mg/kg/day.; format: functional, Mus musculus; summary of the method: as §3
[9] = Concentration required to inhibit the proliferation of human T-lymphocyte CEM/AK-(Ado kinase deficient) cells by 50%
L1210 [10] = experiment: Concentration required to inhibit the proliferation of L1210 murine leukemia cell line by 50% in presence exogenous necleoside Guo (50 uM).; format: functional, cell-based; conditions: Mus musculus; summary of the method: as §4
L1210 [11] = experiment: Antitumor activity in mice bearing L1210 murine leukemia cell line at a dose of 100 mg/kg/day.; format: functional, Mus musculus; summary of the method: as §3
[12] = Concentration required to inhibit the proliferation of human T-lymphocyte CEM cells by 50% in presence exogenous necleoside Ado (100 uM).; format: functional, cell-based; conditions: CCRF-CEM, in the assay text read “1000 uM” for “100 uM”
Summary of the method: (§5)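 CEM human T-lymphocytes in RPMI-1640 with 10% inactivated FCS, 2 mM L-glutamine and 0.075% NaHCO₃. Test compound (0.001–500 µM) was co-added with the stated subtoxic exogenous nucleoside(s). Incubated 3 days at 37 °C in humidified CO₂, then viable cells counted by Coulter counter. IC₅₀ is the level giving 50% fewer viable cells; means of 2–4 independent experiments.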

L1210 [13] = experiment: Concentration required to inhibit the proliferation of L1210 murine leukemia cell line by 50% in presence exogenous necleoside Ado (100 uM).; format: functional, cell-based; conditions: Mus musculus, in the assay text read “1000 uM” for “100 uM”; summary of the method: as §4
[14] = Concentration required to inhibit the proliferation of human T-lymphocyte CEM cells by 50% in presence exogenous necleoside dCyd (100 uM).; format: functional, cell-based; conditions: CCRF-CEM, in the assay text read “1000 uM” for “100 uM”; summary of the method: as §5
L1210 [15] = experiment: Concentration required to inhibit the proliferation of L1210 murine leukemia cell line by 50% in presence exogenous necleoside dCyd (100 uM).; format: functional, cell-based; conditions: Mus musculus, in the assay text read “1000 uM” for “100 uM”; summary of the method: as §4
[16] = Concentration required to inhibit the proliferation of human T-lymphocyte CEM/dCK-(dCyd kinase deficient) cells by 50%
CEM (Homo sapiens) = experiment: Concentration required to inhibit the proliferation of human T-lymphocyte CEM/o cells by 50%
[17] = Concentration required to inhibit the proliferation of human T-lymphocyte CEM cells by 50% in presence exogenous necleoside Ado+dCyd (100 uM).; format: functional, cell-based; conditions: CCRF-CEM, in the assay text read “1000 uM” for “100 uM”; summary of the method: as §5
[18] = Concentration required to inhibit the proliferation of human T-lymphocyte CEM/AK-/dCK-(Ado and dCyd kinase deficient) cells by 50%; format: functional
Summary of the method: (§6)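 Wild-type CEM and kinase-deficient sublines (AK⁻, dCK⁻, AK⁻/dCK⁻) grown in RPMI-1640 with 10% inactivated FCS, 2 mM L-glutamine and 0.075% NaHCO₃. Cells were exposed to compound at 0.001–500 µM for 3 days at 37 °C in humidified CO₂. Viable cells counted by Coulter counter; IC₅₀ = 50% reduction in viable cells. Mean of 2–4 independent experiments.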

[19] = Concentration required to inhibit the proliferation of human T-lymphocyte CEM/AK-(Ado kinase deficient) cells by 50%; format: functional; summary of the method: as §6
[20] = Concentration required to inhibit the proliferation of human T-lymphocyte CEM/dCK-(dCyd kinase deficient) cells by 50%; format: functional; summary of the method: as §6
CCRF-CEM = experiment: Concentration required to inhibit the proliferation of human T-lymphocyte CEM/o cells by 50%; format: functional, cell-based; summary of the method: as §6

| IC50 (L1210 [1]) | Structure (SMILES) | IC50 (MT4) | IC50 [2] | IC50 [3] | other results |
| --- | --- | --- | --- | --- | --- |
| > 500 µM | C=C1[C@@H](O)[C@H](n2cnc3c(N(C)C)nc(N)nc32)O[C@@H]1CO | > 500 µM | > 500 µM | > 500 µM |  |
| > 500 µM | C=C1[C@H](n2ccc(=O)[nH]c2=O)O[C@H](CO)[C@H]1O | > 500 µM | > 500 µM | > 500 µM |  |
| 65 µM | C=C1[C@H](n2cnc3c(N)ncnc32)O[C@H](CO)[C@H]1O | 131 µM | 232 µM | > 500 µM |  |
| 10 µM | C=C1[C@H](n2cnc3c(OC)nc(N)nc32)O[C@H](CO)[C@H]1O | 180 µM | 41 µM | 23 µM |  |
| 10 µM | C=C1[C@H](n2cnc3c(Cl)nc(N)nc32)O[C@H](CO)[C@H]1O | 176 µM | 50 µM | 22 µM |  |
| 20 µM | C=C1[C@H](n2cnc3c(S)nc(N)nc32)O[C@H](CO)[C@H]1O | 0.48 µM | 26 µM | 24 µM |  |
| 60 µM | C=C1[C@H](n2cnc3c(O)ncnc32)O[C@H](CO)[C@H]1O | > 200 µM | 113 µM | > 200 µM |  |
| 454 µM | C=C1[C@H](n2cnc3c(N(C)C)nc(N)nc32)O[C@H](CO)[C@H]1O | > 500 µM | > 500 µM | 335 µM |  |
| > 500 µM | C=C1[C@H](n2cnc3c(SC)nc(N)nc32)O[C@H](CO)[C@H]1O | > 500 µM | > 500 µM | > 500 µM |  |

| Structure (SMILES) | IC50 (L1210 [1]) | IC50 (MT4) | IC50 [2] | IC50 [3] | other results |
| --- | --- | --- | --- | --- | --- |
| C=C1[C@H](n2cnc3c(N)nc(N)nc32)O[C@H](CO)[C@H]1O | 8.2 µM | > 500 µM | 67 µM | 22 µM | Mean survival time (L1210 [4]): 8.7 days; Mean survival time (L1210 [5]): 9.1 days; IC50 [6]: 194 µM; IC50 (L1210 [7]): 41 µM; Mean survival time (L1210 [8]): 3 days; IC50 [9]: 38 µM; IC50 (L1210 [10]): 44 µM; Mean survival time (L1210 [11]): 2 days; IC50 [12]: 21 µM; IC50 (L1210 [13]): 48 µM; IC50 [14]: 133 µM; IC50 (L1210 [15]): 16 µM; IC50 [16]: 196 µM; IC50 (CEM (Homo sapiens)): 7.7 µM; IC50 [17]: 95 µM |
| C=C1[C@H](n2cnc3c(O)nc(N)nc32)O[C@H](CO)[C@H]1O | 8.5 µM | 150 µM | 102 µM | 22 µM | IC50 [18]: 201 µM; IC50 [19]: 36 µM; Mean survival time (L1210 [4]): 7.5 days; IC50 [20]: 221 µM; Mean survival time (L1210 [5]): 7.5 days; IC50 (L1210 [7]): 75 µM; Mean survival time (L1210 [8]): 5.3 days; IC50 (CCRF-CEM): 9.4 µM; IC50 (L1210 [10]): 51 µM; Mean survival time (L1210 [11]): 2 days; IC50 [12]: 25 µM; IC50 (L1210 [13]): 55 µM; IC50 [14]: 136 µM; IC50 (L1210 [15]): 17 µM; IC50 [17]: 136 µM |
